Experimental data as given in ChEMBL document CHEMBL5385922 (J Med Chem, 2024).
pIC50: −log10 of the molar value. Each block holds one compound with its values, some of them ahead of it. Activity calls are given as the source filed them. The rule behind the calls is not given here.

Columns and labels:
[1] = target: T1, Protein disulfide-isomerase (Homo sapiens, UniProt P07237); experiment: Non-covalent inhibition of PDI (unknown origin) by GSSG fluorescence assay
Target sequence in this assay (P07237 whole entry): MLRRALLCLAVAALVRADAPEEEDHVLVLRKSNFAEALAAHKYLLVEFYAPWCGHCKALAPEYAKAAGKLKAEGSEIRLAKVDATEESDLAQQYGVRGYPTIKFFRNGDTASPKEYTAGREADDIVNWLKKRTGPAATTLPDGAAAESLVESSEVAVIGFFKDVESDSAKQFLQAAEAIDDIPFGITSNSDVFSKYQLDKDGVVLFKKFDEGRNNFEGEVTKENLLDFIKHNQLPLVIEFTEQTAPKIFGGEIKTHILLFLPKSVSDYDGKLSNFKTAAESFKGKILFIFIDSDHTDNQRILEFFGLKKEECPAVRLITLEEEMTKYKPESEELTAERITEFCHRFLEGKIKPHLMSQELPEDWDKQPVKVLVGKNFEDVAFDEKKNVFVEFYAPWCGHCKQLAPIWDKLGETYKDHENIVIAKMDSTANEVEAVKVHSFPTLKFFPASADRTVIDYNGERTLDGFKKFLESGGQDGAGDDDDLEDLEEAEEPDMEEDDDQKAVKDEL

[2] = target: T1, Protein disulfide-isomerase; experiment: Non-covalent inhibition of human recombinant PDI assessed as inhibition of E-GSH formation using Di-E-GSSG as substrate at 10 uM measured for 60 mins in presence of DTT and 1 mM GSH by fluorescence based analysis
Method in brief: (§1)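 Human rPDI incubated with compounds at 10 μM in the presence of DTT (5 μM) or GSH (1 mM). PDI activity read by Di-E-GSSG assay (E-GSH fluorescence). Mean ± SEM of three independent experiments.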
Target sequence in this assay (P07237 18-508 limits assumed): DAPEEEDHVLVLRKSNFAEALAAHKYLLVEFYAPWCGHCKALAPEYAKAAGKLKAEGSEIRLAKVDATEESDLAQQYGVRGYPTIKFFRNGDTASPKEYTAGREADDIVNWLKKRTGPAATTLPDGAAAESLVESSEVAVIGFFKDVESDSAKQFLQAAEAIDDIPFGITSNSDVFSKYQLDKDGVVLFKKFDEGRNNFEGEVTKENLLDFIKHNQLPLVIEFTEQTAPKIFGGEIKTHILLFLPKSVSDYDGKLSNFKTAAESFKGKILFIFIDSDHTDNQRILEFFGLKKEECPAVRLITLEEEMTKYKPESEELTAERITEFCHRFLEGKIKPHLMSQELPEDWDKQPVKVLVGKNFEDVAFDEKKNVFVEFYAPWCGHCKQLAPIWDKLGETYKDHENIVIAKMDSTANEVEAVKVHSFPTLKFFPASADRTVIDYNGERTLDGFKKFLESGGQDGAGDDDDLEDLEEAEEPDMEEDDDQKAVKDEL

[3] = target: T1, Protein disulfide-isomerase; experiment: Covalent inhibition of human recombinant PDI assessed as inhibition of E-GSH formation using Di-E-GSSG as substrate at 10 uM measured for 60 mins in presence of DTT and 1 mM GSH by fluorescence based analysis; method in brief: as §1
Target sequence in this assay (P07237 18-508 limits assumed): as above

[4] = GSH reactivity in aqueous solution assessed as GSH-adduct formation at 400 uM incubated for 30 mins in presence of GSH by UPLC-MS analysis; assay type: physicochemical; conditions: buffer, 0.5 h
Method in brief: (§2)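 Compounds (400 μM) incubated in water with or without GSH (4 mM) at 37 °C for 30 min. Diluted 1:1 with methanol, then analysed by UPLC-MS on a BEH C18 column (water/acetonitrile gradient, 0.4 mL/min, 40 °C) in positive/negative ion mode.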

[5] = tested on: Platelet; experiment: Inhibition of tumor cell-induced platelet secretion in human platelets assessed as inhibition of A549-induced PDGF secretion at 1 to 5 uM by ELISA; assay type: functional, cell-based; conditions: dose 1-5 µM
Method in brief: (§3)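 Washed human platelets were co-incubated with A549 cells under TCIPA conditions (0.375% plasma, stirred, 37 °C) for 25 min in the aggregometer, then centrifuged at 13,000g for 1 min. Supernatant PDGF-BB measured by ELISA and ATP by bioluminescent assay. Mean ± SEM, at least three independent experiments.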

[6] = tested on: Platelet; experiment: Antiplatelet activity against tumor cells-stimulated human platelets assessed as inhibition of A549 cells-induced platelet aggregation at 2 uM by turbidometric aggregometry; assay type: functional, cell-based
Method in brief: (§4)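 Washed human platelets from ACD-anticoagulated blood of healthy volunteers, stirred at 1200 rpm, 37 °C, in 0.375% plasma. Aggregation was induced by A549 (1 × 10^4 cells/mL), MDA-MB-231 (1 × 10^2 cells/mL) or RPMI8226 (1 × 10^5 cells/mL) cells. Read-out is the maximal increase in light transmission by turbidimetric aggregometry. n = 3.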

[7] = tested on: A549; experiment: Cytotoxicity against human A549 cells assessed as reduction in cell viability at 0.5 to 2 uM incubated for 48 hrs by trypan bue exclusion assay; assay type: functional, cell-based; conditions: dose 0.5-2 µM
[8] = tested on: U-87 MG; experiment: Cytotoxicity against human U87 cells assessed as reduction in cell viability incubated for 24 hrs by resazurin assay; assay type: functional, cell-based, U-87MG ATCC
Method in brief: (§5)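 Cell lines kept at 37 °C in humidified 5% CO2. Cells exposed to compounds for 24 h with DMSO control; viability measured by resazurin assay. Mean ± SEM, n = 3.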

[9] = tested on: Platelet; experiment: Antiplatelet activity against tumor cells-stimulated human platelets assessed as inhibition of MDA-MB-231 cells-induced platelet aggregation at 2 uM by turbidometric aggregometry; assay type: functional, cell-based; method in brief: as §4
[10] = tested on: Platelet; experiment: Inhibition of tumor cell-induced platelet secretion in human platelets assessed as inhibition of A549-induced ATP secretion at 1 to 5 uM by bioluminescent assay; assay type: functional, cell-based; conditions: dose 1-5 µM; method in brief: as §3
[11] = tested on: A549; experiment: Inhibition of platelet-enhanced cell growth in human A549 cells assessed as reduction in cell viability at 0.5 to 2 uM co-incubated with platelets for 48 hrs by trypan blue exclusion assay; assay type: functional, cell-based; conditions: dose 0.5-2 µM
Method in brief: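 A549 cells (1 × 10^4/well) co-incubated with washed human platelets (1 × 10^7/well) in 0.375% plasma for 48 h at 37 °C, 5% CO2. After PBS washing, viable cancer cells counted by trypan blue exclusion. Mean ± SEM, at least three independent experiments.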

[12] = tested on: Platelet; experiment: Antiplatelet activity against tumor cells-stimulated human platelets assessed as inhibition of RPMI-8226 cells-induced platelet aggregation at 2 uM by turbidometric aggregometry; assay type: functional, cell-based; method in brief: as §4
[13] = tested on: RPMI-8226; experiment: Cytotoxicity against human RPMI-8226 cells assessed as reduction in cell viability at 0.001 to 10 uM incubated for 72 hrs by resazurin assay; assay type: functional, cell-based; conditions: dose 0.001-10 µM
Method in brief: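 RPMI8226 cells exposed to compounds for 72 h at 37 °C, 5% CO2 with DMSO control; viability measured by resazurin assay, n = 4.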

[14] = target: T1, Protein disulfide-isomerase; experiment: Covalent inhibition of PDI (unknown origin) by GSSG fluorescence assay
Target sequence in this assay (P07237 whole entry): as the sequence (P07237 whole entry) above

[15] = tested on: RPMI-8226; experiment: Cytotoxicity against human RPMI-8226 cells assessed as reduction in cell viability incubated for 24 hrs by resazurin assay; assay type: functional, cell-based; method in brief: as §5
[16] = tested on: Platelet; experiment: Antiplatelet activity in human platelets assessed as inhibition of U46619-induced platelet aggregation upto 40 uM by turbidimetric analysis; assay type: functional, cell-based
[17] = tested on: Platelet; experiment: Antiplatelet activity in human platelets assessed as inhibition of collagen-induced platelet aggregation upto 40 uM by turbidimetric analysis; assay type: functional, cell-based
[18] = tested on: MDA-MB-231; experiment: Cytotoxicity against human MDA-MB-231 cells assessed as reduction in cell viability incubated for 24 hrs by resazurin assay; assay type: functional, cell-based; method in brief: as §5
[19] = tested on: A549; experiment: Cytotoxicity against human A549 cells assessed as reduction in cell viability incubated for 24 hrs by resazurin assay; assay type: functional, cell-based; method in brief: as §5
[20] = target: T1, Protein disulfide-isomerase; experiment: Covalent inhibition of PDI (unknown origin) by insulin aggregation assay
Target sequence in this assay (P07237 whole entry): as above

[21] = target: T2, Protein disulfide-isomerase A4 (Homo sapiens, UniProt P13667); experiment: Inhibition of human recombinant ERp72 assessed as inhibition of E-GSH formation using Di-E-GSSG as substrate measured for 60 mins in presence of DTT by fluorescence based analysis
T2 sequence (P13667 whole entry): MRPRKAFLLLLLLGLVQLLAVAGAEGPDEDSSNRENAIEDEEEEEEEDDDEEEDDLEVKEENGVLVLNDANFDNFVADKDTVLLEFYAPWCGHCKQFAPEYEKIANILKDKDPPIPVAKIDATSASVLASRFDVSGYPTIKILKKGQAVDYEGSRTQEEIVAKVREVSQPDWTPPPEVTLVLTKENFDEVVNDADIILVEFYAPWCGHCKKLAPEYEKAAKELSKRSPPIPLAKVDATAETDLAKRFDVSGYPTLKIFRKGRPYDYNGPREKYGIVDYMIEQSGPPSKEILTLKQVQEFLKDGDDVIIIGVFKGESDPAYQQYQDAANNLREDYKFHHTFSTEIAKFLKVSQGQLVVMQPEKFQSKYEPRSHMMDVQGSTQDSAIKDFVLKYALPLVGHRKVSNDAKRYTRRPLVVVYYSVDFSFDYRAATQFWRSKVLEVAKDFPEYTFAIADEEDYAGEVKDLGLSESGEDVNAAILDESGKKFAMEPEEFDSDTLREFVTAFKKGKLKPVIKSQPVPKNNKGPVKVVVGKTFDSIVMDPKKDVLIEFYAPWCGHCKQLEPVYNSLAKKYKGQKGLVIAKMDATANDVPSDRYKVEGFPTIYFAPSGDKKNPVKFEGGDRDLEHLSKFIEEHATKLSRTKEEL
Method in brief: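 Recombinant human ERp72 reductase activity measured with Di-E-GSSG substrate, started with DTT, by fluorometry of E-GSH formation. Mean ± SEM, n = 3.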

[22] = tested on: Platelet; experiment: Inhibition of tumor cell-induced platelet secretion in human platelets assessed as inhibition of A549-induced PDGF secretion at 1 uM by ELISA; assay type: functional, cell-based; method in brief: as §3
[23] = tested on: Platelet; experiment: Antiplatelet activity against tumor cells-stimulated human platelets assessed as inhibition of A549 cells-induced platelet aggregation at 1 uM by turbidometric aggregometry; assay type: functional, cell-based; method in brief: as §4
[24] = tested on: Platelet; experiment: Inhibition of tumor cell-induced platelet secretion in human platelets assessed as inhibition of A549-induced ATP secretion at 1 uM by bioluminescent assay; assay type: functional, cell-based; method in brief: as §3
[25] = tested on: Platelet; experiment: Antiplatelet activity against tumor cells-stimulated human platelets assessed as inhibition of RPMI-8226 cells-induced platelet aggregation at 1 uM by turbidometric aggregometry; assay type: functional, cell-based; method in brief: as §4
[26] = tested on: Platelet; experiment: Antiplatelet activity against tumor cells-stimulated human platelets assessed as inhibition of MDA-MB-231 cells-induced platelet aggregation at 1 uM by turbidometric aggregometry; assay type: functional, cell-based; method in brief: as §4
[27] = Stability of the compound in aqueous solution at 400 uM measured after 30 mins by UPLC-MS analysis; assay type: physicochemical; conditions: buffer, 0.5 h; method in brief: as §2
[28] = tested on: Platelet; experiment: Antiplatelet activity in human platelets assessed as inhibition of U46619-induced platelet aggregation by turbidimetric analysis; assay type: functional, cell-based
Method in brief: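 Washed human platelets from ACD-anticoagulated volunteer blood, stimulated with U46619 (1 μM). Aggregation measured turbidimetrically under stirring (1200 rpm) at 37 °C as the maximal increase in light transmission.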

[29] = tested on: Platelet; experiment: Inhibition of tumor cell-induced platelet secretion in human platelets assessed as inhibition of A549-induced ATP secretion at 100 uM by bioluminescent assay; assay type: functional, cell-based; method in brief: as §3
[30] = tested on: Platelet; experiment: Antiplatelet activity against tumor cells-stimulated human platelets assessed as inhibition of RPMI-8226 cells-induced platelet aggregation at 100 uM by turbidometric aggregometry; assay type: functional, cell-based; method in brief: as §4
[31] = tested on: Platelet; experiment: Antiplatelet activity against tumor cells-stimulated human platelets assessed as inhibition of A549 cells-induced platelet aggregation at 100 uM by turbidometric aggregometry; assay type: functional, cell-based; method in brief: as §4
[32] = tested on: Platelet; experiment: Antiplatelet activity against tumor cells-stimulated human platelets assessed as inhibition of MDA-MB-231 cells-induced platelet aggregation at 100 uM by turbidometric aggregometry; assay type: functional, cell-based; method in brief: as §4
[33] = tested on: Platelet; experiment: Inhibition of tumor cell-induced platelet secretion in human platelets assessed as inhibition of A549-induced PDGF secretion at 100 uM by ELISA; assay type: functional, cell-based; method in brief: as §3

SMILES: COc1cccc(SC2=CC(=O)c3cccc(O)c3C2=O)c1
- inhibition [3]: Active

SMILES: COc1ccc(N2C(=O)/C(=C\c3ccc([N+](=O)[O-])s3)SC2=S)cc1
- Activity [13]: Active
- pIC50 [14]: 5.54

SMILES: CC(C)(C)CN(C(=O)CCl)C1CCS(=O)(=O)C1 (stereo unspecified)
- IC50 [15]: Not Active
- Activity [16]: inactive
- Activity [17]: inactive
- IC50 [18]: Not Active
- IC50 [19]: Not Active

SMILES: C#CC(=O)N(c1ccc(OC)cc1OC)C(C(=O)NCC(=O)OCC)c1cccs1 (stereo unspecified)
- pIC50 [20]: 5.00

SMILES: C#CCCCNC(=O)[C@@H](CCNC(=O)[C@H](Cc1ccccc1)NC(=O)OC(C)(C)C)Cc1ccc(OS(=O)(=O)C=C)cc1
- pIC50 [20]: 5.77

SMILES: CCCSc1nc(N[C@@H]2C[C@H]2c2ccc(F)c(F)c2)c2nnn([C@@H]3C[C@H](OCCO)[C@@H](O)[C@H]3O)c2n1
- inhibition [22]: inactive
- Activity [23]: inactive
- inhibition [24]: inactive
- Activity [25]: inactive
- Activity [26]: inactive

SMILES: CC(=O)Oc1ccccc1C(=O)O [ASPIRIN]
- pIC50 [28]: < 3.70
- inhibition [29]: inactive
- Activity [30]: inactive
- Activity [31]: inactive
- Activity [32]: inactive
- inhibition [33]: inactive

Continued, in another order:

- pIC50 [1]: 5.15
- inhibition [2]: Active
SMILES: O=c1c(O[C@@H]2O[C@H](CO)[C@@H](O)[C@H](O)[C@H]2O)c(-c2ccc(O)c(O)c2)oc2cc(O)cc(O)c12 [ISOQUERCETIN]

- inhibition [3]: Active
- Activity [4]: Active
SMILES: CC(=O)OC[C@H]1O[C@@H](SC2=C(c3ccc(O)cc3O)C(=O)c3c(O)cccc3C2=O)[C@H](OC(C)=O)[C@@H](OC(C)=O)[C@@H]1OC(C)=O

- inhibition [3]: Active
SMILES: CC(=O)O[C@@H]1O[C@H](CSC2=CC(=O)c3cccc(O)c3C2=O)[C@@H](OC(C)=O)[C@H](OC(C)=O)[C@H]1OC(C)=O
- inhibition [5]: Active
- Activity [6]: Active
- Activity [7]: inactive
- pIC50 [8]: < 4.70
- Activity [9]: Active
- inhibition [10]: Active
- inhibition [11]: Active
- Activity [12]: Active

- inhibition [3]: Active
- pIC50 [21]: 5.40
SMILES: CC(=O)OC[C@H]1O[C@H](OC2=CC(=O)c3cccc(O)c3C2=O)[C@H](OC(C)=O)[C@@H](OC(C)=O)[C@@H]1OC(C)=O
- inhibition [5]: Active
- Activity [6]: Active
- Activity [7]: inactive
- Activity [9]: Active
- inhibition [10]: Active
- inhibition [11]: Active
- Activity [12]: Active

- Activity [4]: Not Active
- Stability [27]: Stable
- inhibition [2]: Active
SMILES: COc1ccc(SC2=C(c3ccc(O)cc3O)C(=O)c3c(O)cccc3C2=O)cc1
